# Measured values published in ChEMBL document CHEMBL3244142, “Antifungal properties of 2-bromo-3-fluorosuccinic acid esters and related compounds” (1977).
# Calls of active or inactive are those of the source. The calls are words filed in the database; no cut-off is given here.
# Assays:
# [1] = system: Trichophyton mentagrophytes; assay: Antifungal activity against Trichophyton mentagrophytes ATCC 9129 at pH 5.6 after 5 days in presence of 10% beef serum; type: functional; details: Trichophyton mentagrophytes, ATCC 9129, 120 h; read-out: MIC
# How it was run: (§1)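 Agar-dilution MIC in Sabouraud dextrose agar at pH 5.6 or 7.0, with or without 10% beef serum. Plates were incubated at 28 °C for 5 days. MIC is the lowest concentration (µg/mL) giving 100% inhibition. Steps were 1 µg/mL up to 10, 2 µg/mL from 10–20, and 10 µg/mL from 20–100; 100 µg/mL was the top level, and no inhibition there is scored as >100.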
# Candida albicans [2] = assay: Antifungal activity against Candida albicans ATCC 10231 at pH 5.6 after 20 h in absence of 10% beef serum; details: ATCC 10231, 20 h
# [3] = system: Trichophyton mentagrophytes; assay: Antifungal activity against Trichophyton mentagrophytes ATCC 9129 at pH 7 after 5 days in absence of 10% beef serum; type: functional; details: Trichophyton mentagrophytes, ATCC 9129, 120 h; read-out: MIC; how it was run: as §1
# Aspergillus niger [4] = assay: Antifungal activity against Aspergillus niger ATCC 1004 at pH 5.6 after 5 days in presence of 10% beef serum; type: functional; details: Aspergillus niger, ATCC 1004, 120 h; read-out: MIC; how it was run: as §1
# Candida albicans [5] = assay: Antifungal activity against Candida albicans ATCC 10231 at pH 7 after 20 h in absence of 10% beef serum; details: ATCC 10231, 20 h
# [6] = system: Trichophyton mentagrophytes; assay: Antifungal activity against Trichophyton mentagrophytes ATCC 9129 at pH 5.6 after 5 days in absence of 10% beef serum; type: functional; details: Trichophyton mentagrophytes, ATCC 9129, 120 h; read-out: MIC; how it was run: as §1
# Aspergillus niger [7] = assay: Antifungal activity against Aspergillus niger ATCC 1004 at pH 5.6 after 5 days in absence of 10% beef serum; type: functional; details: Aspergillus niger, ATCC 1004, 120 h; read-out: MIC; how it was run: as §1
# Mucor mucedo [8] = assay: Antifungal activity against Mucor mucedo ATCC 7941 at pH 5.6 after 20 h in absence of 10% beef serum; details: ATCC 7941, 20 h
# Mucor mucedo [9] = assay: Antifungal activity against Mucor mucedo ATCC 7941 at pH 7 after 20 h in absence of 10% beef serum; details: ATCC 7941, 20 h
# [10] = system: Trichophyton mentagrophytes; assay: Antifungal activity against Trichophyton mentagrophytes ATCC 9129 at pH 7 after 5 days in presence of 10% beef serum; type: functional; details: Trichophyton mentagrophytes, ATCC 9129, 120 h; read-out: MIC; how it was run: as §1
# Candida albicans [11] = assay: Antifungal activity against Candida albicans ATCC 10231 at pH 5.6 after 20 h in presence of 10% beef serum; details: ATCC 10231, 20 h
# Aspergillus niger [12] = assay: Antifungal activity against Aspergillus niger ATCC 1004 at pH 7 after 5 days in absence of 10% beef serum; type: functional; details: Aspergillus niger, ATCC 1004, 120 h; read-out: MIC; how it was run: as §1
# Aspergillus niger [13] = assay: Antifungal activity against Aspergillus niger ATCC 1004 at pH 7 after 5 days in presence of 10% beef serum; type: functional; details: Aspergillus niger, ATCC 1004, 120 h; read-out: MIC; how it was run: as §1
# Candida albicans [14] = assay: Antifungal activity against Candida albicans ATCC 10231 at pH 7 after 20 h in presence of 10% beef serum; details: ATCC 10231, 20 h
# Mucor mucedo [15] = assay: Antifungal activity against Mucor mucedo ATCC 7941 at pH 7 after 20 h in presence of 10% beef serum; details: ATCC 7941, 20 h
# Mucor mucedo [16] = assay: Antifungal activity against Mucor mucedo ATCC 7941 at pH 5.6 after 20 h in presence of 10% beef serum; details: ATCC 7941, 20 h
# Candida albicans [17] = assay: Antifungal activity against Candida albicans ATCC 10231 at <100 ug/ml at pH 5.6 after 20 h in absence of 10% beef serum
# Candida albicans [18] = assay: Antifungal activity against Candida albicans ATCC 10231 at <100 ug/ml at pH 7 after 20 h in absence of 10% beef serum
# [19] = system: Trichophyton mentagrophytes; assay: Antifungal activity against Trichophyton mentagrophytes ATCC 9129 at <100 ug/ml at pH 5.6 after 5 days in presence of 10% beef serum; type: functional, organism-based; how it was run: as §1
# Aspergillus niger [20] = assay: Antifungal activity against Aspergillus niger ATCC 1004 at <100 ug/ml at pH 7 after 5 days in presence of 10% beef serum; type: functional, organism-based; how it was run: as §1
# [21] = system: Trichophyton mentagrophytes; assay: Antifungal activity against Trichophyton mentagrophytes ATCC 9129 at <100 ug/ml at pH 7 after 5 days in presence of 10% beef serum; type: functional, organism-based; how it was run: as §1
# Candida albicans [22] = assay: Antifungal activity against Candida albicans ATCC 10231 at <100 ug/ml at pH 7 after 20 h in presence of 10% beef serum
# Aspergillus niger [23] = assay: Antifungal activity against Aspergillus niger ATCC 1004 at <100 ug/ml at pH 7 after 5 days in absence of 10% beef serum; type: functional, organism-based; how it was run: as §1
# Aspergillus niger [24] = assay: Antifungal activity against Aspergillus niger ATCC 1004 at <100 ug/ml at pH 5.6 after 5 days in presence of 10% beef serum; type: functional, organism-based; how it was run: as §1
# Mucor mucedo [25] = assay: Antifungal activity against Mucor mucedo ATCC 7941 at <100 ug/ml at pH 7 after 20 h in presence of 10% beef serum
# Mucor mucedo [26] = assay: Antifungal activity against Mucor mucedo ATCC 7941 at <100 ug/ml at pH 5.6 after 20 h in absence of 10% beef serum
# Mucor mucedo [27] = assay: Antifungal activity against Mucor mucedo ATCC 7941 at <100 ug/ml at pH 7 after 20 h in absence of 10% beef serum
# Mucor mucedo [28] = assay: Antifungal activity against Mucor mucedo ATCC 7941 at <100 ug/ml at pH 5.6 after 20 h in presence of 10% beef serum
# Aspergillus niger [29] = assay: Antifungal activity against Aspergillus niger ATCC 1004 at <100 ug/ml at pH 5.6 after 5 days in absence of 10% beef serum; type: functional, organism-based; how it was run: as §1
# Candida albicans [30] = assay: Antifungal activity against Candida albicans ATCC 10231 at <100 ug/ml at pH 5.6 after 20 h in presence of 10% beef serum
Compound,MIC [1] [µg/mL],MIC (Candida albicans [2]) [µg/mL],MIC [3] [µg/mL],MIC (Aspergillus niger [4]) [µg/mL],MIC (Candida albicans [5]) [µg/mL],MIC [6] [µg/mL],MIC (Aspergillus niger [7]) [µg/mL],MIC (Mucor mucedo [8]) [µg/mL],MIC (Mucor mucedo [9]) [µg/mL],MIC [10] [µg/mL],MIC (Candida albicans [11]) [µg/mL],MIC (Aspergillus niger [12]) [µg/mL],MIC (Aspergillus niger [13]) [µg/mL],MIC (Candida albicans [14]) [µg/mL],MIC (Mucor mucedo [15]) [µg/mL],MIC (Mucor mucedo [16]) [µg/mL],inhibition (Aspergillus niger [20]),inhibition (Candida albicans [22]),inhibition (Aspergillus niger [23]),inhibition (Aspergillus niger [24]),also measured
CCCCCOC(=O)[C@H](F)[C@@H](Br)C(=O)OCCCCC (relative stereo),,,40,,,12,,,,,,,,,,,inactive,inactive,inactive,inactive,inhibition (Candida albicans [17]): inactive; inhibition (Candida albicans [18]): inactive; inhibition [19]: inactive; inhibition [21]: inactive; inhibition (Mucor mucedo [25]): inactive; inhibition (Mucor mucedo [26]): inactive; inhibition (Mucor mucedo [27]): inactive; inhibition (Mucor mucedo [28]): inactive; inhibition (Aspergillus niger [29]): inactive; inhibition (Candida albicans [30]): inactive
CCCCCOC(=O)[C@@H](F)[C@@H](Br)C(=O)OCCCCC (relative stereo),,,14,,,3,,,,,,,,,,,inactive,inactive,inactive,inactive,inhibition (Candida albicans [17]): inactive; inhibition (Candida albicans [18]): inactive; inhibition [19]: inactive; inhibition [21]: inactive; inhibition (Mucor mucedo [25]): inactive; inhibition (Mucor mucedo [26]): inactive; inhibition (Mucor mucedo [27]): inactive; inhibition (Mucor mucedo [28]): inactive; inhibition (Aspergillus niger [29]): inactive; inhibition (Candida albicans [30]): inactive
CCOC(=O)/C=C/C(=O)OCC,20,60,18,,90,7,,40,50,50,70,,,,50,50,inactive,inactive,inactive,inactive,inhibition (Aspergillus niger [29]): inactive

# These reach a lower MIC [3]. Values come first.
MIC [1] [µg/mL],MIC (Candida albicans [2]) [µg/mL],MIC [3] [µg/mL],MIC (Aspergillus niger [4]) [µg/mL],MIC (Candida albicans [5]) [µg/mL],MIC [6] [µg/mL],MIC (Aspergillus niger [7]) [µg/mL],MIC (Mucor mucedo [8]) [µg/mL],MIC (Mucor mucedo [9]) [µg/mL],MIC [10] [µg/mL],MIC (Candida albicans [11]) [µg/mL],MIC (Aspergillus niger [12]) [µg/mL],MIC (Aspergillus niger [13]) [µg/mL],MIC (Candida albicans [14]) [µg/mL],MIC (Mucor mucedo [15]) [µg/mL],MIC (Mucor mucedo [16]) [µg/mL],Compound,inhibition (Aspergillus niger [20]),inhibition (Candida albicans [22]),inhibition (Aspergillus niger [23]),inhibition (Aspergillus niger [24]),also measured
< 1,< 1,< 1,< 1,< 1,< 1,< 1,< 1,< 1,< 1,< 1,< 1,< 1,< 1,< 1,< 1,C[C@@H]1[C@H](O)[C@@H](C)/C=C/C=C/C=C/C=C/C=C/C=C/C=C/[C@H](O[C@@H]2O[C@H](C)[C@@H](O)[C@H](N)[C@@H]2O)C[C@@H]2O[C@](O)(C[C@@H](O)C[C@@H](O)[C@H](O)CC[C@@H](O)C[C@@H](O)CC(=O)O[C@H]1C)C[C@H](O)[C@H]2C(=O)O [AMPHOTERICIN B],,,,,
2,4,2,20,7,< 1,18,2,4,5,5,20,30,14,9,6,CCOC(=O)[C@H](F)[C@@H](Br)C(=O)OCC (relative stereo),,,,,
5,3,2,18,4,< 1,18,< 1,3,14,5,40,60,14,14,14,CCCOC(=O)[C@@H](F)[C@@H](Br)C(=O)OCCC (relative stereo),,,,,
